Assay results: ChEMBL document CHEMBL3421608, “Discovery and optimization of a novel series of Dyrk1B kinase inhibitors to explore a MEK resistance hypothesis” (J Med Chem, 2015)
Converted amounts (≈) assume the structure as drawn. The source made the active and inactive calls. No cut-off for these calls is given here.

Tests used:
[1] = Aqueous solubility of the compound at pH 7.4; type: physicochemical; conditions: buffer
[2] = biological target: Insulin-like growth factor 1 receptor (Homo sapiens, UniProt P08069); experiment: Inhibition of human recombinant N-terminal His6-tagged IGF-1R using fluorescence substrate after 80 mins by caliper off-chip incubation mobility shift assay
[3] = Oral bioavailability in Wistar Han rat at 3 umol/kg; type: ADME, organism-based; conditions: in vivo
[4] = biological target: Cyclin-dependent kinase 2 (Homo sapiens, UniProt P24941); experiment: Inhibition of human recombinant full length C-terminal His6-tagged CDK2 expressed in baculovirus infected Sf21 insect cells using fluorescence substrate after 60 mins by caliper off-chip incubation mobility shift assay
[5] = biological target: T1, Dual specificity tyrosine-phosphorylation-regulated kinase 1B (Homo sapiens, UniProt Q9Y463); experiment: Inhibition of recombinant Dyrk1B (unknown origin) using FITC-Asp-His-Thr-Gly-Phe-Leu-Thr-Glu-Tyr-Val-Ala-Thr-Arg-NH2 as substrate after 60 mins
[6] = Permeability across human Caco2 cells; type: ADME, cell-based; conditions: caco-2
[7] = biological target: T1, Dual specificity tyrosine-phosphorylation-regulated kinase 1B; experiment: Inhibition of human full length C-terminal c-Myc tagged Dyrk1B phosphorylation overexpressed in monkey COS1 cells after 5 hrs by ELISA; type: cell-based, COS-1
[8] = Intrinsic clearance in Wistar Han rat hepatocytes assessed per 10^6 cells; type: ADME, cell-based, Hepatocyte; conditions: read-out: CLH
Method in brief: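 Intrinsic clearance in Wistar Han rat hepatocytes, expressed as μL/min/1 × 10⁶ cells.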

[9] = Clearance in Wistar Han rat plasma at 2 umol/kg; type: ADME, cell-free
[10] = biological target: T2, Dual specificity tyrosine-phosphorylation-regulated kinase 2 (Homo sapiens, UniProt Q92630); experiment: Inhibition of Dyrk2 (unknown origin)
T2 sequence (Q92630 whole entry): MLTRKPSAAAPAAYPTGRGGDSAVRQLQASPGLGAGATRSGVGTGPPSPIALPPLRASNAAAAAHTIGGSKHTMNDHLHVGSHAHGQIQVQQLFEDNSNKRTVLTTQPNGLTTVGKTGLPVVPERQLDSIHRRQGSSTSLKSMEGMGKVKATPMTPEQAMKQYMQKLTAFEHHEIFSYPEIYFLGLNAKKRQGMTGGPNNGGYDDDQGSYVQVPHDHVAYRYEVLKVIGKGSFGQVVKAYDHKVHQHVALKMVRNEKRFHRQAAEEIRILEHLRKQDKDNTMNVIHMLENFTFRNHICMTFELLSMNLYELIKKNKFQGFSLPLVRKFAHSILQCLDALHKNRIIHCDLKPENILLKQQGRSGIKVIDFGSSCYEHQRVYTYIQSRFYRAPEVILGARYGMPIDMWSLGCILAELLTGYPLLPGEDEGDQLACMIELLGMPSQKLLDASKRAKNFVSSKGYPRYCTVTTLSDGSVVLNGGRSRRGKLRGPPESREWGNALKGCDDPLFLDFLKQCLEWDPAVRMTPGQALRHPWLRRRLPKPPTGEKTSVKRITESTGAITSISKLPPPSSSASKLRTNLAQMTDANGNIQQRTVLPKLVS

A-375 = experiment: Cytotoxicity against human A375 cells at 1.33 uM after 72 hrs by calcein green AM/propidium iodide staining-based assay in presence of AZD6244 relative to control; type: functional, cell-based
Method in brief: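 A375 melanoma cells treated with AZD6244 with or without Dyrk1B inhibitor at 1.33 μM for 72 h. Viability by calcein green AM and propidium iodide staining; percentage of dead cells is mean and SEM of at least two separate experiments.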

Sequence of Insulin-like growth factor 1 receptor (P08069 31-736 limits assumed): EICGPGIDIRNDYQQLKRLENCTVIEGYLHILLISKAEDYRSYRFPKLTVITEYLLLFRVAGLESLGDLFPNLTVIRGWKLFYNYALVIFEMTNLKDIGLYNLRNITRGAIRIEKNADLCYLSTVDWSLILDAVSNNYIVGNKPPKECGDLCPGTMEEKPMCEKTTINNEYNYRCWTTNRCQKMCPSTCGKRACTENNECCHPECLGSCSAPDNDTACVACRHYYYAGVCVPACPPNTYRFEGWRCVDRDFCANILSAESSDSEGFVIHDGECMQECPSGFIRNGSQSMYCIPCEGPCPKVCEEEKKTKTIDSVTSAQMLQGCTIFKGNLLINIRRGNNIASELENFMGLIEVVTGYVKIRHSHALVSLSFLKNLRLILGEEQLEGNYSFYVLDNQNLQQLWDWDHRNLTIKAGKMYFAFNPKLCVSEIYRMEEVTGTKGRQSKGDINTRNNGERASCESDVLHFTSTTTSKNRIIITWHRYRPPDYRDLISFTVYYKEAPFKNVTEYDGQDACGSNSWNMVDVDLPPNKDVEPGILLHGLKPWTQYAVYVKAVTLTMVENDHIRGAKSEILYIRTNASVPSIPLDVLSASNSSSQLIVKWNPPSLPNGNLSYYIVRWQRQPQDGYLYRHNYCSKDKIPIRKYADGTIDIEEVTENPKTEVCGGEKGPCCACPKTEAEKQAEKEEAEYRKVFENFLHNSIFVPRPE
Sequence of Insulin-like growth factor 1 receptor (P08069 741-1367 limits assumed): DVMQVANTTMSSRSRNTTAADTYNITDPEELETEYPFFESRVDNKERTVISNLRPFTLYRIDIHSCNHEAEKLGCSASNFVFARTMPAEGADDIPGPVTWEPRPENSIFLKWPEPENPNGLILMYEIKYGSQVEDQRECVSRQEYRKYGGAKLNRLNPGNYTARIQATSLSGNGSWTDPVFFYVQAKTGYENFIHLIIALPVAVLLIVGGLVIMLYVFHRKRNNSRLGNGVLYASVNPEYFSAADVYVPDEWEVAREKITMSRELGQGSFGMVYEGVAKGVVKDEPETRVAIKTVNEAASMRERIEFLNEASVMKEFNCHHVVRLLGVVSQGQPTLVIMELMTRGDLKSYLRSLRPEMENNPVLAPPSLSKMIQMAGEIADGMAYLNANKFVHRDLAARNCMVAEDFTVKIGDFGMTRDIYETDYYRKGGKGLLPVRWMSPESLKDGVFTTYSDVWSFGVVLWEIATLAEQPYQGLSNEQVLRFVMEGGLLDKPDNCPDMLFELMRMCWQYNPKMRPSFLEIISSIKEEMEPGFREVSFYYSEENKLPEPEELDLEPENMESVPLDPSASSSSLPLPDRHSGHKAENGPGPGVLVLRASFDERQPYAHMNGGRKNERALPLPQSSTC
T1 sequence (Q9Y463 whole entry): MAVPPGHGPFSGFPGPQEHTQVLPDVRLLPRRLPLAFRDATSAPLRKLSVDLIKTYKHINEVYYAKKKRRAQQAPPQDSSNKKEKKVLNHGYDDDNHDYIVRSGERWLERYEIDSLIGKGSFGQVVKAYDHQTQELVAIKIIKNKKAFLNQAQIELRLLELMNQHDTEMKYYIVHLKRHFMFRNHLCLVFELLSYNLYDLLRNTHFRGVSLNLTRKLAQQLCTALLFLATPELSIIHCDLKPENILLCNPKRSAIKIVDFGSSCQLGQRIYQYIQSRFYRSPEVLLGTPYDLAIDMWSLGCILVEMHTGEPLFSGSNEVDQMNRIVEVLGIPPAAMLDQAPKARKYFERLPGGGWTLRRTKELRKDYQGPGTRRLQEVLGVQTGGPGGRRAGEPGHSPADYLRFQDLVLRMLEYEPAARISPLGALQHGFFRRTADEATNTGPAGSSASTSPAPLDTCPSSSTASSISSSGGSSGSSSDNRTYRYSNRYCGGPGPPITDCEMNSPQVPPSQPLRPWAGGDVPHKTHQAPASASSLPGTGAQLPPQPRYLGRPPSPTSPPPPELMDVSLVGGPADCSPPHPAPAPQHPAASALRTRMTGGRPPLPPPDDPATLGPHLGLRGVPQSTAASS

Molecule `Cn1cc(-c2ccnc(-c3ccc(S(C)(=O)=O)cc3)n2)c2ccncc21` has a solubility [1] of 2 µM (≈ 0.729 µg/mL), an IC50 [2] of over 10000 nM and a bioavailability [3] of 37%. The IC50 [4] was over 100000 nM, the IC50 [5] was 12 nM and the permeability [6] was “permeable”. The IC50 [7] was 810 nM, the hepatocyte CLint [8] was 8 µL/min/1e6 cells and the clearance [9] was 23 mL/min/kg.
Work on `COc1cc(N2CCN(C)CC2)ccc1Nc1nccc(-c2cn(C)c3cnccc23)n1` yielded a solubility [1] of over 755 µM, an IC50 [2] of 779 nM and a bioavailability [3] of 22%. The IC50 [4] was 4470 nM, the IC50 [10] was 190 nM and the Activity (A-375) was “inactive”. It also gave a hepatocyte CLint [8] of 18 µL/min/1e6 cells and a clearance [9] of 27 mL/min/kg.
